Converted amounts (≈) assume the structure as drawn.
How the values were obtained:
[1] = tested on: Mycobacterium tuberculosis; assay: Antimycobacterial activity against Mycobacterium tuberculosis H37Rv measured by MABA assay; format: functional
Summary of the method: (§1)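 Microplate Alamar Blue assay against replicating M. tuberculosis H37Rv or clinical isolates. MIC is the lowest concentration giving ≥90% reduction in fluorescence relative to the mean of replicate bacterium-only controls.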

[2] = Cytotoxicity against African green monkey Vero cells measured by MTT assay; format: toxicity, cell-based; conditions: African green monkey (Chlorocebus sabaeus)
Summary of the method: (§2)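 Vero, HepG2 and mouse J774A.1 cells grown in RPMI 1640 with 10% FBS. MTT read-out in 96-well format.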

[3] = Cytotoxicity against human HepG2 cells measured by MTT assay; format: toxicity, cell-based; summary of the method: as §2
[4] = molecular target: Voltage-gated inwardly rectifying potassium channel KCNH2 (Homo sapiens, UniProt Q12809); assay: Inhibition of hERG; format: toxicity
Sequence of Voltage-gated inwardly rectifying potassium channel KCNH2 (Q12809 whole entry): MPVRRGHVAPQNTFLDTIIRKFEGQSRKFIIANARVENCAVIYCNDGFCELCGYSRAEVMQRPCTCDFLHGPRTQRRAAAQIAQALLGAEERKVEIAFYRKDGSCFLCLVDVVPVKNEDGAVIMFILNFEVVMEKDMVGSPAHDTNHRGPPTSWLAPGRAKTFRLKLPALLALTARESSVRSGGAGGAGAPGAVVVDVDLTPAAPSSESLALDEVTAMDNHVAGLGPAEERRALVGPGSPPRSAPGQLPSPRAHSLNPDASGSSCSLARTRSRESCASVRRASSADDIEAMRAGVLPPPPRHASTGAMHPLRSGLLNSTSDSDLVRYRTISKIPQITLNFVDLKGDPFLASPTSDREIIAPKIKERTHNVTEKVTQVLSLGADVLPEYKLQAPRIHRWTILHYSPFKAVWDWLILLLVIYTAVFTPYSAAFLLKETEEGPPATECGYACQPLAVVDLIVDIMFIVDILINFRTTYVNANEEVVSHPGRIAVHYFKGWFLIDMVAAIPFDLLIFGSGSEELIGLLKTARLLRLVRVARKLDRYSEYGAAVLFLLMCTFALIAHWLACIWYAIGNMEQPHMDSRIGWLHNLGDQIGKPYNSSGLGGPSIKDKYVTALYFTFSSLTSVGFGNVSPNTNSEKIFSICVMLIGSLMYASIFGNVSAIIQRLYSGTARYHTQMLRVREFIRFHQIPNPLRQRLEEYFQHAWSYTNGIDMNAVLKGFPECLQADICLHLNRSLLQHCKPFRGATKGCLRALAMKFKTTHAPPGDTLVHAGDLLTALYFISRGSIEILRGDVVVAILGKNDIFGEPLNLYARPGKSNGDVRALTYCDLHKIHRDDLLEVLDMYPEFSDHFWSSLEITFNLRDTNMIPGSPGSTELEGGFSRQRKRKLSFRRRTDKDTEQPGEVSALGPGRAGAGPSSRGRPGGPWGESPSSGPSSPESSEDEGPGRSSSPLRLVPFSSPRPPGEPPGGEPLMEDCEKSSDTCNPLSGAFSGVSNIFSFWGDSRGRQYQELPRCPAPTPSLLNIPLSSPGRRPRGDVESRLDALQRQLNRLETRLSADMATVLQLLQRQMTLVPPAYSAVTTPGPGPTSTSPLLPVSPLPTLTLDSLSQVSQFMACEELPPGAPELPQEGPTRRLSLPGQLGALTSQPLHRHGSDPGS
Summary of the method: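 Electrophysiological recording of hERG current at 30, 10, 3.0, 1.0 and 0.3 µM, run in duplicate for IC50.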

[5] = Selectivity index, Ratio of IC50 for Vero cells over MIC for Mycobacterium tuberculosis H37Rv; format: toxicity; conditions: monkey
[6] = tested on: Mycobacterium tuberculosis; assay: Antimycobacterial activity against Mycobacterium tuberculosis 13946 clinical isolate measured by MABA assay; format: functional; summary of the method: as §1
[7] = tested on: Mycobacterium tuberculosis; assay: Antimycobacterial activity against Mycobacterium tuberculosis 14862 clinical isolate measured by MABA assay; format: functional; summary of the method: as §1
[8] = Metabolic stability in mouse hepatocytes assessed as compound remaining at 1 uM measured by LC-MS/MS analysis; format: ADME, cell-based, Hepatocyte; conditions: read-out: Stability
Summary of the method: (§3)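 Compound at 1 µM with hepatocytes at 1 million cells/mL final; human hepatocytes are mixed donor, mouse are male. Incubated at 37 °C in CO2 at ~100 rpm. Sampled at 0, 15, 30, 60, 90 and 120 min, quenched in ice-cold ACN/MeOH with internal standard. Parent remaining measured by LC-MS/MS.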

[9] = Metabolic stability in mouse hepatocytes assessed as half-life at 1 uM measured by LC-MS/MS analysis; format: ADME, cell-based, Hepatocyte; summary of the method: as §3
[10] = Metabolic stability in human hepatocytes assessed as compound remaining at 1 uM measured by LC-MS/MS analysis; format: ADME, cell-based, Hepatocyte; conditions: read-out: Stability; summary of the method: as §3
[11] = Metabolic stability in human hepatocytes assessed as half-life at 1 uM measured by LC-MS/MS analysis; format: ADME, cell-based, Hepatocyte; summary of the method: as §3
[12] = Cytotoxicity against mouse J774.A1 cells measured by MTT assay; format: toxicity, cell-based; summary of the method: as §2
J774.A1 [13] = assay: Antimycobacterial activity against Mycobacterium tuberculosis H37Rv infected in mouse J774.A1 cells assessed as change in log10 CFU at 10 ug/ml; format: functional; conditions: dose 10 µg/ml
Summary of the method: (§4)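 Mouse J774A.1 macrophages infected with M. tuberculosis H37Rv, test compound at final 10 or 5 µg/mL. Read-out is intracellular log10 CFU; Δlog10 CFU = untreated minus treated. Triplicates in at least three separate experiments.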

J774.A1 [14] = assay: Antimycobacterial activity against Mycobacterium tuberculosis H37Rv infected in mouse J774.A1 cells assessed as change in log10 CFU at 5 ug/ml; format: functional; conditions: dose 5 µg/ml; summary of the method: as §4
[15] = tested on: Mycobacterium tuberculosis; assay: Antimycobacterial activity against Mycobacterium tuberculosis H37Rv infected in BALB/c mouse assessed as reduction in log10 CFU in lungs at 100 mg/kg, po administered 5 times a week from day 10 to 30; format: functional
Summary of the method: (§5)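 Female SPF BALB/c mice, 18–20 g, 6 per group, aerosol-infected with M. tuberculosis H37Rv to deposit 50–100 bacilli per lung. Oral gavage in 0.5% CMC at 25 or 100 mg/kg, 5 days/week from day 10 to day 30; controls get vehicle. Lungs harvested the next day and plated on 7H11 for 3 weeks at 37 °C. Mean log10 CFU compared by Student's t test.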

[16] = Toxicity in BALB/c mouse infected with Mycobacterium tuberculosis H37Rv assessed as body weight at 100 mg/kg, po administered 5 times a week from day 10 to 30; format: organism-based; conditions: in vivo; summary of the method: as §5
[17] = tested on: Mycobacterium tuberculosis; assay: Antimycobacterial activity against Mycobacterium tuberculosis H37Rv infected in BALB/c mouse assessed as reduction in log10 CFU in lungs at 25 mg/kg, po administered 5 times a week from day 10 to 30; format: functional; summary of the method: as §5
[18] = Toxicity in BALB/c mouse infected with Mycobacterium tuberculosis H37Rv assessed as body weight at 25 mg/kg, po administered 5 times a week from day 10 to 30; format: organism-based; conditions: in vivo; summary of the method: as §5

SMILES | MIC [1] | IC50 [2] | IC50 [3] | IC50 [4] | selectivity ratio [5] | MIC [6] | MIC [7] | remaining at 1 µM [8] | half-life at 1 µM [9] | remaining at 1 µM [10] | half-life at 1 µM [11] | IC50 [12] | Activity (J774.A1 [13]) | Activity (J774.A1 [14]) | Activity [15] | Activity [16] | Activity [17] | Activity [18]
CCOC(=O)NC(=O)c1ccsc1NC(=O)c1ccc(S(=O)(=O)N2CCCC2)cc1 | < 0.016 µg/mL | 58.2 µg/mL (≈ 129 µM) | 62.9 µg/mL (≈ 139 µM) | > 30 µM | > 3640 | 0.057 µg/mL (≈ 0.126 µM) | 0.03 µg/mL (≈ 0.0664 µM) | 49.7% | 29.7 min | 42% | 24 min | > 64 µg/mL | 1.29 deltalog10CFU | 1.19 deltalog10CFU | 4.81 log10CFU | 20.94 g | – | –
NNC(=O)c1ccncc1 [ISONIAZID] | 0.019 µg/mL (≈ 0.139 µM) | – | – | – | – | 2.46 µg/mL (≈ 17.9 µM) | > 10 µg/mL | – | – | – | – | – | – | – | – | – | 1.76 log10CFU | 20.9 g

From ChEMBL document CHEMBL5154717, “Identification of thiophene-benzenesulfonamide derivatives for the treatment of multidrug-resistant tuberculosis” (Eur J Med Chem, 2022)
